Source: ChEMBL document CHEMBL4680077, “Differentiation of skeletal osteogenic progenitor cells to osteoblasts with 3,4-diarylbenzopyran based amide derivatives: Novel osteogenic agents” (Eur J Med Chem, 2016)
Active and inactive are the calls of the source. The rule behind the calls is not given here.

Legend:
[1] = Acute toxicity in Swiss albino mouse assessed as relative ovary weight at 1000 mg/kg, po measured after 7 days (reference value: 0.07 +/- 0.02 %); format: organism-based; settings: in vivo, 168 h, time 7 day
[2] = Acute toxicity in Swiss albino mouse assessed as absolute spleen weight at 300 mg/kg, po measured after 7 days (reference value: 0.17 +/- 0.03 g); format: organism-based; settings: in vivo, 168 h, time 7 day
[3] = Acute toxicity in Swiss albino mouse assessed as albumin level at 50 mg/kg, po measured after 7 days (reference value: 3.24 +/- 0.30 g/dL); format: organism-based; settings: in vivo, 168 h, time 7 day
[4] = Acute toxicity in Swiss albino mouse assessed as creatinine level at 300 mg/kg, po measured after 7 days (reference value: 0.97 +/- 0.07 mg/dL); format: organism-based; settings: in vivo, 168 h, time 7 day
[5] = system: Calvarial osteoblast; assay: Induction of osteoblast differentiation in mouse calvarial osteoblast assessed as increase in RUNX-2 mRNA expression at 1 pM incubated for 24 hrs by qPCR analysis; format: functional, cell-based
Method in brief: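 Calvarial osteoblasts were treated at 1 pM for 24 and 48 h. Total RNA was extracted with TRIzol, and cDNA was made from 2 µg RNA. qPCR ran 40 cycles for BMP-2, RUNX-2, OCN and collagen type 1, with normalization to GAPDH. Mean ± SEM of three independent experiments.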

[6] = Acute toxicity in Swiss albino mouse assessed as serum protein level at 50 mg/kg, po measured after 7 days (reference value: 0.66 +/- 0.01 mg/ml); format: organism-based; settings: in vivo, 168 h, time 7 day
[7] = Acute toxicity in Swiss albino mouse assessed as absolute ovary weight at 5 mg/kg, po measured after 7 days (reference value: 0.04+/- 0.02 g); format: organism-based; settings: in vivo, 168 h, time 7 day
[8] = Acute toxicity in Swiss albino mouse assessed as absolute uterus weight at 50 mg/kg, po measured after 7 days (reference value: 0.27+/- 0.07 g); format: organism-based; settings: in vivo, 168 h, time 7 day
[9] = Acute toxicity in Swiss albino mouse assessed as WBC count per thousand/mm3 at 1000 mg/kg, po measured after 7 days (reference value: 6.84 +/- 0.83 /mm3); format: organism-based; settings: in vivo, 168 h, time 7 day
[10] = Acute toxicity in Swiss albino mouse assessed as relative uterus weight at 300 mg/kg, po measured after 7 days (reference value: 1.63 +/- 0.71 %); format: organism-based; settings: in vivo, 168 h, time 7 day
[11] = Acute toxicity in Swiss albino mouse assessed as relative lung weight at 50 mg/kg, po measured after 7 days (reference value: 0.70 +/- 0.08 %); format: organism-based; settings: in vivo, 168 h, time 7 day
[12] = Acute toxicity in Swiss albino mouse assessed as absolute spleen weight at 1000 mg/kg, po measured after 7 days (reference value: 0.17 +/- 0.03 g); format: organism-based; settings: in vivo, 168 h, time 7 day
[13] = Initial concentration in Sprague-Dawley rat at 1 mg/kg, iv measured upto 24 hrs by LC-MS/MS analysis; format: ADME, organism-based; settings: in vivo
[14] = Acute toxicity in Swiss albino mouse assessed as absolute kidney weight at 5 mg/kg, po measured after 7 days (reference value: 0.29 +/- 0.02 g); format: organism-based; settings: in vivo, 168 h, time 7 day
[15] = Acute toxicity in Swiss albino mouse assessed as triglycerides level at 1000 mg/kg, po measured after 7 days (reference value: 58.51 +/- 10.82 mg/dL); format: organism-based; settings: in vivo, 168 h, time 7 day
[16] = Acute toxicity in Swiss albino mouse assessed as relative uterus weight at 50 mg/kg, po measured after 7 days (reference value: 1.63 +/- 0.71 %); format: organism-based; settings: in vivo, 168 h, time 7 day
[17] = Acute toxicity in Swiss albino mouse assessed as morbidity at 5 to 1000 mg/kg, po measured after 7 days; format: organism-based; settings: in vivo, 168 h, dose 5-1000 mg/kg, time 7 day
Method in brief: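 Acute oral toxicity per OECD guidelines 420, 423 and 425. Swiss albino mice received a single oral dose at 5, 50, 300 or 1000 mg kg1 body weight, with vehicle controls. Animals were watched for morbidity, mortality and observational changes over 7 days. Tail-vein blood was then taken for hematology and serum biochemistry. Organs were inspected at sacrifice. n = 6 per group.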

[18] = system: Mus musculus; assay: In vivo osteogenic activity in ovariectomized BALB/c mouse assessed as decrease in trabecular spacing at 1 to 10 mg/kg, po via gavage administered for 1 month by microCT imaging analysis; format: functional, organism-based; settings: dose 1-10 mg/kg, time 1.0 months
Method in brief: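 Ovariectomized female balb/c mice, 8 weeks old, 10 per group, received 1.0 or 10.0 mg kg-1 once daily by oral gavage (gum acacia vehicle) for 4 weeks, alongside sham and Ovx vehicle groups. Femurs were scanned by microCT. BV/TV, Tb.N and Tb.Sp were derived by the mean intercept length method. Mean ± SE.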

[19] = Acute toxicity in Swiss albino mouse assessed as serum protein level at 5 mg/kg, po measured after 7 days (reference value: 0.66 +/- 0.01 mg/ml); format: organism-based; settings: in vivo, 168 h, time 7 day
[20] = Acute toxicity in Swiss albino mouse assessed as eosinophil count at 1000 mg/kg, po measured after 7 days (reference value: 6.34 +/- 1.04 %); format: organism-based; settings: in vivo, 168 h, time 7 day
[21] = Half life in Sprague-Dawley rat at 1 mg/kg, iv measured upto 24 hrs by LC-MS/MS analysis; format: ADME, organism-based; settings: in vivo
[22] = Acute toxicity in Swiss albino mouse assessed as absolute ovary weight at 300 mg/kg, po measured after 7 days (reference value: 0.04+/- 0.02 g); format: organism-based; settings: in vivo, 168 h, time 7 day
[23] = Acute toxicity in Swiss albino mouse assessed as WBC count per thousand/mm3 at 5 mg/kg, po measured after 7 days (reference value: 6.84 +/- 0.83 /mm3); format: organism-based; settings: in vivo, 168 h, time 7 day
[24] = Acute toxicity in Swiss albino mouse assessed as absolute lung weight at 50 mg/kg, po measured after 7 days (reference value: 0.16 +/- 0.01 g); format: organism-based; settings: in vivo, 168 h, time 7 day
[25] = Acute toxicity in Swiss albino mouse assessed as SGOT level at 1000 mg/kg, po measured after 7 days (reference value: 31.99 +/- 3.37 U/L); format: organism-based; settings: in vivo, 168 h, time 7 day
[26] = system: Mus musculus; assay: In vivo osteogenic activity in ovariectomized BALB/c mouse assessed as increase in energy required to break bone at 1 to 10 mg/kg, po via gavage administered for 1 month by TKC Muromachi bone strength testing method; format: functional, organism-based; settings: dose 1-10 mg/kg, time 1.0 months
Method in brief: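 Ovariectomized balb/c mice were gavaged with 1 or 10 mg kg-1 daily for one month. Bones were then tested on a bone strength tester for energy, stiffness and force to break. Mean ± SEM compared with the Ovx vehicle group.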

[27] = Acute toxicity in Swiss albino mouse assessed as SGPT level at 50 mg/kg, po measured after 7 days (reference value: 14.04 +/- 1.45 U/L); format: organism-based; settings: in vivo, 168 h, time 7 day
[28] = Acute toxicity in Swiss albino mouse assessed as body weight at 5 mg/kg, po measured on day 7 (reference value: 22.75 +/- 0.38 g); format: organism-based; settings: in vivo, 168 h, time 7 day
[29] = Acute toxicity in Swiss albino mouse assessed as absolute kidney weight at 50 mg/kg, po measured after 7 days (reference value: 0.29 +/- 0.02 g); format: organism-based; settings: in vivo, 168 h, time 7 day
[30] = system: Calvarial osteoblast; assay: Induction of osteoblast differentiation in mouse calvarial osteoblast assessed as increase in ALP activity using PNPP as substrate at 1 pM incubated for 48 hrs by spectrophotometric analysis; format: functional, cell-based
[31] = Acute toxicity in Swiss albino mouse assessed as triglycerides level at 300 mg/kg, po measured after 7 days (reference value: 58.51 +/- 10.82 mg/dL); format: organism-based; settings: in vivo, 168 h, time 7 day

Work on CCCCN(C)C(=O)CCCCOc1ccc([C@H]2c3ccc(OC)cc3OC(C)(C)[C@@H]2c2ccccc2)cc1 yielded an Activity [1] of 0.05%, an Activity [2] of 0.13 g and an Activity [3] of 2.77 g/dL. The Activity [4] was 0.97 mg/dL, the Activity [5] was “Active” and the Activity [6] was 0.74 mg/mL. The Activity [7] was 0.07 g, the Activity [8] was 0.24 g and the Activity [9] was 5.1 /mm3. For the same compound, the Activity [10] was 1.23%, the Activity [11] was 0.84% and the Activity [12] was 0.1 g. It also gave a C0 at 24 h [13] of 610 ng/mL, an Activity [14] of 0.28 g and an Activity [15] of 92.31 mg/dL. The Activity [16] was 1.17%, the Activity [17] was “Non-Toxic” and the Activity [18] was “Active”. The Activity [19] was 0.74 mg/mL, the Activity [20] was 5.35% and the half-life [21] was 3.52 h. For the same compound, the Activity [22] was 0.06 g, the Activity [23] was 6.1 10^3/mm3 and the Activity [24] was 0.2 g. For the same compound, the Activity [25] was 38.6 U/L, the Activity [26] was “Active” and the Activity [27] was 17.18 U/L. The Activity [28] was 24.25 g, the Activity [29] was 0.26 g and the Activity [30] was “Active”. The Activity [31] was 57.55 mg/dL.
